Measured values reported in ChEMBL document CHEMBL1240439, “Synthesis and docking studies of novel benzopyran-2-ones with anticancer activity” (2010).

Tests used:
Type in all cases: functional
PC-3 = assay: Cytotoxicity against human PC3 cells assessed as cell growth at 10 uM after 48 hrs by sulforhodamine B assay; details: PC-3, 48 h, read-out: Activity
COLO 205 = assay: Cytotoxicity against human COLO205 cells assessed as cell growth at 10 uM after 48 hrs by sulforhodamine B assay; details: COLO 205, 48 h, read-out: Activity
UACC-257 = assay: Cytotoxicity against human UACC257 cells assessed as cell growth at 10 uM after 48 hrs by sulforhodamine B assay; details: UACC-257, 48 h, read-out: Activity
LOX IMVI [1] = assay: Cytotoxicity against human LOXIMVI cells assessed as cell growth at 10 uM after 48 hrs by sulforhodamine B assay; details: read-out: Activity
[2] = Cytotoxicity against human lung cancer cells after 48 hrs by sulforhodamine B assay; details: Cancer cell lines
Outline: (§1)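 Cells plated at 5000–40,000/well according to doubling time, then held 24 h at 37 °C, 5% CO2, with time-zero plates TCA-fixed. DMSO stocks (400× top concentration) were diluted in medium containing 50 μg/ml gentamycin, giving five 10-fold or ½-log concentrations. After 48 h, adherent cells were fixed in 10% TCA and suspension cells in 16% TCA (final), stained with 0.4% SRB, read at 515 nm. GI50, TGI and LC50 were calculated per cell line.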

SR = assay: Cytotoxicity against human SR cells assessed as cell growth at 10 uM after 48 hrs by sulforhodamine B assay; details: read-out: Activity
MDA-MB-468 = assay: Cytotoxicity against human MDA-MB-468 cells assessed as cell growth at 10 uM after 48 hrs by sulforhodamine B assay; details: MDA-MB-468, 48 h, read-out: Activity
NCI-H322M = assay: Cytotoxicity against human NCI-H322M cells assessed as cell growth at 10 uM after 48 hrs by sulforhodamine B assay; details: read-out: Activity
MDA-MB-435 = assay: Cytotoxicity against human MDA-MB-435 cells assessed as cell growth at 10 uM after 48 hrs by sulforhodamine B assay; details: MDA-MB-435, 48 h, read-out: Activity
[3] = Cytotoxicity against human CNS cancer cells after 48 hrs by sulforhodamine B assay; details: Cancer cell lines
Outline: (§2)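 Cells were plated at 5000–40,000/well according to doubling time and preincubated 24 h at 37 °C, 5% CO2. Time-zero plates were TCA-fixed. DMSO stocks were diluted in medium with gentamycin to five concentrations (10-fold or ½ log series) plus control, then incubated 48 h. Adherent cells were fixed with cold TCA (suspension cells with 16% final), stained with SRB, and read at 515 nm. GI50, TGI and LC50 were calculated per line.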

MCF7 = assay: Cytotoxicity against human MCF7 cells assessed as cell growth at 10 uM after 48 hrs by sulforhodamine B assay; details: MCF7, 48 h, read-out: Activity
SNB-75 = assay: Cytotoxicity against human SNB75 cells assessed as cell growth at 10 uM after 48 hrs by sulforhodamine B assay; details: SNB-75, 48 h, read-out: Activity
NCI-H460 = assay: Cytotoxicity against human NCI-H460 cells assessed as cell growth at 10 uM after 48 hrs by sulforhodamine B assay; details: NCI-H460, 48 h, read-out: Activity
A549 = assay: Cytotoxicity against human A549 cells assessed as cell growth at 10 uM after 48 hrs by sulforhodamine B assay; details: A549, 48 h, read-out: Activity
HCT-15 = assay: Cytotoxicity against human HCT15 cells assessed as cell growth at 10 uM after 48 hrs by sulforhodamine B assay; details: HCT-15, 48 h, read-out: Activity
SN12C = assay: Cytotoxicity against human SN12C cells assessed as cell growth at 10 uM after 48 hrs by sulforhodamine B assay; details: read-out: Activity
DU-145 = assay: Cytotoxicity against human DU145 cells assessed as cell growth at 10 uM after 48 hrs by sulforhodamine B assay; details: DU-145, 48 h, read-out: Activity
[4] = Cytotoxicity against human renal cancer cells after 48 hrs by sulforhodamine B assay; details: Cancer cell lines; outline: as §1
SF-539 = assay: Cytotoxicity against human SF539 cells assessed as cell growth at 10 uM after 48 hrs by sulforhodamine B assay; details: SF-539, 48 h, read-out: Activity
SK-MEL-5 = assay: Cytotoxicity against human SK-MEL-5 cells assessed as cell growth at 10 uM after 48 hrs by sulforhodamine B assay; details: SK-MEL-5, 48 h, read-out: Activity
BT-549 = assay: Cytotoxicity against human BT549 cells assessed as cell growth at 10 uM after 48 hrs by sulforhodamine B assay; details: BT-549, 48 h, read-out: Activity
OVCAR-8 = assay: Cytotoxicity against human OVCAR8 cells assessed as cell growth at 10 uM after 48 hrs by sulforhodamine B assay; details: OVCAR-8, 48 h, read-out: Activity
U-251 = assay: Cytotoxicity against human U251 cells assessed as cell growth at 10 uM after 48 hrs by sulforhodamine B assay; details: U-251, 48 h, read-out: Activity
HOP-62 = assay: Cytotoxicity against human HOP62 cells assessed as cell growth at 10 uM after 48 hrs by sulforhodamine B assay; details: HOP-62, 48 h, read-out: Activity
LOX IMVI [5] = assay: Cytotoxicity against human LOXIMVI cells after 48 hrs by sulforhodamine B assay; outline: as §2
EKVX = assay: Cytotoxicity against human EKVX cells assessed as cell growth at 10 uM after 48 hrs by sulforhodamine B assay; details: read-out: Activity
UACC-62 = assay: Cytotoxicity against human UACC62 cells assessed as cell growth at 10 uM after 48 hrs by sulforhodamine B assay; details: UACC-62, 48 h, read-out: Activity
Malme-3M = assay: Cytotoxicity against human MALME-3M cells assessed as cell growth at 10 uM after 48 hrs by sulforhodamine B assay; details: read-out: Activity
SK-MEL-28 = assay: Cytotoxicity against human SK-MEL-28 cells assessed as cell growth at 10 uM after 48 hrs by sulforhodamine B assay; details: SK-MEL-28, 48 h, read-out: Activity
OVCAR-4 = assay: Cytotoxicity against human OVCAR4 cells after 48 hrs by sulforhodamine B assay; details: OVCAR-4, 48 h; outline: as §2
SF-268 = assay: Cytotoxicity against human SF268 cells assessed as cell growth at 10 uM after 48 hrs by sulforhodamine B assay; details: SF-268, 48 h, read-out: Activity
HT-29 = assay: Cytotoxicity against human HT-29 cells assessed as cell growth at 10 uM after 48 hrs by sulforhodamine B assay; details: HT-29, 48 h, read-out: Activity
IGROV-1 = assay: Cytotoxicity against human IGROV1 cells assessed as cell growth at 10 uM after 48 hrs by sulforhodamine B assay; details: IGROV-1, 48 h, read-out: Activity
[6] = read-out: LC50 (the source's name)

Cc1cc(=O)n(C(=O)COc2ccc3c(-c4ccccc4)cc(=O)oc3c2C)[nH]1
growth at 10 µM (PC-3): -93%
growth at 10 µM (COLO 205): 6.21%
growth at 10 µM (UACC-257): 6.57%
growth at 10 µM (LOX IMVI [1]): -61.8%
GI50 [2]: 3.69 µM
TGI [2]: 37.4 µM
CC50 [2, 6]: 65.1 µM
growth at 10 µM (SR): 18.5%
growth at 10 µM (MDA-MB-468): -8.13%
growth at 10 µM (NCI-H322M): -24.7%
growth at 10 µM (MDA-MB-435): -39.6%
GI50 [3]: 2.58 µM
TGI [3]: 8.85 µM
CC50 [3, 6]: 27.7 µM
growth at 10 µM (MCF7): -14.4%
growth at 10 µM (SNB-75): -35.2%
growth at 10 µM (NCI-H460): 10.9%
growth at 10 µM (A549): 0.69%
growth at 10 µM (HCT-15): 38.3%
growth at 10 µM (SN12C): -69.3%
growth at 10 µM (DU-145): -56.3%
GI50 [4]: 10.7 µM
TGI [4]: 21.4 µM
CC50 [4, 6]: 55.2 µM
growth at 10 µM (SF-539): -78.2%
growth at 10 µM (SK-MEL-5): -31.5%
growth at 10 µM (BT-549): -65.8%
growth at 10 µM (OVCAR-8): -30.5%
growth at 10 µM (U-251): -72.4%
growth at 10 µM (HOP-62): -18.6%
GI50 (LOX IMVI [5]): 1.99 µM
TGI (LOX IMVI [5]): 3.88 µM
growth at 10 µM (EKVX): -33.6%
growth at 10 µM (UACC-62): -27.3%
growth at 10 µM (Malme-3M): -8.61%
growth at 10 µM (SK-MEL-28): -47.2%
GI50 (OVCAR-4): 1.95 µM
TGI (OVCAR-4): 4.73 µM
growth at 10 µM (SF-268): 2.94%
growth at 10 µM (HT-29): -44.2%
growth at 10 µM (IGROV-1): -17.5%
